Source: PubChem
Diaph act CS = counter-screen for diaphorase-based assays: diaphorase activators and chemical reducers | activation factor at 20 µM | Diaphorase/resazurin coupled assay, resorufin fluorescence, 16 min; stronger effect = higher value; 1 = vehicle wells, 0 = NADH-free wells | 190,000 compounds, 0.005% hits;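 active means diaphorase activity raised at least twofold by the compound at 20 µM; inactive means activation factor below 2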
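Material: purified diaphorase enzyme from Clostridium kluyveri / Medium: HEPES pH 7.4 buffer with MgCl2 and Tween 20 / Schedule: enzyme reaction of 16 min at room temperature / Measured by: resorufin fluorescence, excitation 544 nm, emission 590 nm / Evaluation: rise in resorufin formation, marking diaphorase activation or chemical reduction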
HKDC1 inh = blocks human hexokinase HKDC1 activity; Q2TB90; recombinant HKDC1, G6PDH/diaphorase resazurin coupled fluorescence; inhibition, % at 20 µM; 340,000 compounds, 0.16% hits;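 active means inhibition above about 35% when tested at 20 µM, limit read from the data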;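 further: plate controls were DMSO wells with enzyme for no effect and DMSO wells lacking enzyme for full effect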
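Incubation: 90 min at room temperature in dark / Material: recombinant HKDC1 (HK5) hexokinase enzyme, produced in-house / Quantity: enzyme 5 µg/mL final / Compound: one dose of 20 µM, 1% DMSO / Reagent: glucose and ATP substrates / Buffer or medium: Tris pH 8.0 buffer with MgCl2, Tween-20, BSA, BME / Technique: resorufin fluorescence at 613 nm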
Diaph inh CS = diaphorase inhibition or chemical oxidation counter-screen; diaphorase resazurin-to-resorufin fluorescence, NADH, 16 min; bacterial (C. kluyveri) enzyme, not human; inhibition, % at 20 µM; 190,000 compounds, 0.69% hits;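 active means primary screen inhibition at 20 µM above a set limit, cut at about 50% in these data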;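 further: plate controls were DMSO with full reaction for no effect and wells lacking NADH for full effect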
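System: Diaphorase enzyme from Clostridium kluyveri | Amount: Enzyme working solution with 0.14 U/mL diaphorase | Benchmarks: No-NADH positive control and DMSO neutral control | Signal: Fluorescence of resorufin formed from resazurin, Ex 544/Em 590 nm | Schedule: 16-min room-temperature incubation before reading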
ATG4B inh = ATG4B (human) cysteine protease inhibition; 340,000 compounds, 0.51% hits; inhibition, % at 8.33 µM; ATG4B cleavage of LC3-PLA2, NBD-HPC fluorescence, 1 h; Q9Y4P1; in the data active means inhibition above about 40%
Fh CTSL1 inh = blocks F. hepatica cathepsin L1 in PFM18AAP counter-screen; recombinant F. hepatica cathepsin L1, Z-Leu-Arg-MCA fluorescence; inhibition, % at 5.96 µM; 300,000 compounds, 0.49% hits;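 active means inhibition above the mean of all tested compounds plus 3 SD, set per screening campaign, cut at about 17% in these data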;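 further: 0% = plate median of test compound wells and 100% = 1 µM Z-Phe-Ala-diazomethylketone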
ATG4B confirm = ATG4B (human) inhibition, single-dose confirmed. shares compounds with ATG4B inh. ATG4B protease fluorescent substrate cleavage assay. inhibition, % at 8.33 µM. 320 compounds, 92% hits; in the data active means inhibition above about 39%
PLA2 ctr = PLA2 (human) inhibition in ATG4B counter-screen | purified PLA2, NBD-C6-HPC fluorescence, 45 min | shares compounds with ATG4B inh | inhibition, % at 8.33 µM | 1,600 compounds, 66% hits; in the data active means inhibition above about 50%
* marks the source's active call; other numbers are inactive results; / = not tested or not shown. An excerpt weighted towards active compounds, which were near 1.4% of everything screened.

SMILES	Diaph act CS	HKDC1 inh	Diaph inh CS	ATG4B inh	Fh CTSL1 inh	PLA2 ctr	others
O=Cc1ccccc1OCCCOc1cccc2cccnc12	/	8	/	65*	0	75*
COC(=O)c1ccc(CSc2nc3ccccc3c(=O)n2-c2ccccc2)o1	0.9	-6	14	65*	-1	73*
C=CCN1C(c2ccccc2)=CS/C1=C(\C#N)c1nnc2n1CCCCC2	1.1	-8	-12	8	3	/
CC1=C(C(=O)OC2CCCCC2)C(c2ccc(F)cc2)NC(=O)N1 (stereo not given)	/	2	/	-7	5	/
COc1ccc(C(=O)N(C)CC2CCN(CCc3cccc(C(F)(F)F)c3)CC2)cc1C	/	6	/	2	1	/
FC(F)Sc1ccc(NC(=S)NCc2ccccc2)cc1	0.8	1	22	44*	0	60*
O=C(Nc1cccnc1)c1cccc(S(=O)(=O)N2CCc3ccccc32)c1	0.9	-9	11	-11	1	/
CN(C)c1ccc(-c2nnn(Cc3ccccc3Br)n2)cc1	0.9	-1	7	41*	-3	39	ATG4B confirm=66*
O=C(Nc1nnc(Cc2c[nH]c3ccccc23)s1)c1ccc(Cl)cc1Cl	0.8	5	19	52*	-4	51*
O=C(NCCCc1ccccc1)c1cccc(Br)c1	/	-2	/	-3	-5	/
OC(c1cc(-c2ccc(Cl)cc2)nc2ccccc12)C1CCCCN1 (stereo not given)	/	-5	/	42*	4	52*
O=C(NC[C@@H]1CC[C@@H](Cc2ccc(-c3ccccc3)cc2)O1)Nc1ccc(Br)cc1	/	10	/	42*	/	86*
Cc1ccc(C(=O)Nc2nc(-c3ccco3)c(-c3ccco3)s2)o1	/	18	/	40*	/	47	ATG4B confirm=64*
CCCCCC1CCC(C(=O)NCCN2CCOCC2)CC1 (stereo not given)	/	-4	/	-3	4	/
CCCCN(CCCNC(=O)CN1C(=O)COc2ccc(S(=O)(=O)N3CCC(C)CC3)cc21)Cc1ccccc1	/	-1	/	-5	2	/
Cc1cccc(NC(=S)NC(=O)c2oc3ccccc3c2C)n1	/	0	/	10	-6	/
Cc1ccc(C(=O)Nc2sc(C)c(C)c2C(=O)c2ccccc2)cc1	0.9	-14	11	-7	8	/
CC1CCCCC1NCC(=O)Nc1ccccc1-c1ccccc1 (stereo not given)	0.8	1	16	48*	3	53*
COc1ccc(C(=O)Nc2cccc(/C=C(\CCC(=O)O)c3nc4ccccc4s3)c2)cc1	/	5	/	59*	5	74*
N#C/C(=C\c1ccc(-c2ccc([N+](=O)[O-])cc2)o1)C(=O)Nc1nc(-c2cccs2)cs1	/	9	/	6	1	/
CCN(Cc1ccccc1)C(=O)c1cccc(OC2CCN(C(=O)C3CC3)CC2)c1	/	3	/	43*	-1	34
COc1ccc(CCNC(=O)C2CCN(S(=O)(=O)c3ccc(F)cc3)CC2)cc1	/	-2	/	-5	1	/
S=C(NCc1ccccc1)NC1CCCc2ccccc21 (stereo not given)	0.9	-7	10	78*	3	78*
COC(=O)c1cc(C)ccc1/C=C1/Cc2c(C)cc(C)cc2C1=O	/	2	/	0	/	/
O=C(/C=C/c1ccc(Cl)cc1)N1CCN(c2c(Cl)cccc2[N+](=O)[O-])CC1	0.9	-7	14	44*	-3	47
SMILES	Diaph act CS	HKDC1 inh	Diaph inh CS	ATG4B inh	Fh CTSL1 inh	PLA2 ctr	others
FC(F)Sc1ccc(NC(=S)NC(c2ccccc2)c2ccccc2)cc1	0.9	-2	10	-3	-3	/
CCCNC(=O)C(Cc1ccc(F)cc1)NC(=O)c1ccccc1 (stereo not given)	/	2	/	3	/	/
Cc1ccc(S(=O)(=O)NC(Cc2ccccc2)C(=O)NN)cc1 (stereo not given)	/	-6	/	-5	0	/
Cc1cc(N/N=C/c2cccc(Cl)c2)nc(NCc2ccccc2)n1	0.9	0	9	76*	2	84*
O=C(O)c1ccccc1NC(c1ccccc1)c1ccc(Cl)cc1 (stereo not given)	/	11	/	85*	-3	87*
O=c1cc(-c2ccc(O)cc2)oc2cc(O)c([C@@H]3O[C@H](CO)[C@@H](O)[C@H](O)[C@H]3O)c(O)c12	/	4	/	-6	/	/
CC(C)C(NC(=O)OCc1ccccc1)C(=O)NC(Cc1ccc(O)cc1)C(=O)O (stereo not given)	/	2	/	1	12	/
CC(C)(O)CC[C@H](OC(=O)c1ccccc1)[C@](C)(O)[C@H]1CC[C@@]2(O)C3=CC(=O)[C@@H]4C[C@@H](O)[C@H](O)C[C@]4(C)C3CC[C@]12C (stereo not given in full)	/	-6	/	3	0	/
COc1cc2c(cc1NC(=O)COC(=O)[C@@H](NS(=O)(=O)c1cccc(Cl)c1)C(C)C)oc1ccccc12	0.9	9	10	47*	-17	63*
COc1ccc(/C=C2/Sc3ccc(C(=O)N4CCc5ccccc5C4)cc3NC2=O)cc1	1	-6	0	69*	-3	82*
CCCCn1c(NC(=O)c2ccccc2)c(C#N)c2nc3ccccc3nc21	0.7	5	28	55*	/	60*
Cc1nc(N2CCN(C(=O)c3ccco3)CC2)c2c3c(sc2n1)CCCC3	0.7	6	34	68*	-5	67*
O=C(Nc1nc(-c2ccccc2)cs1)c1ccccc1NS(=O)(=O)c1ccc(F)cc1	0.7	20	32	54*	0	62*
O=C(/C=C/c1ccc(S(=O)(=O)NCc2ccco2)cc1)NCc1cccc(Cl)c1	0.9	-4	13	52*	6	62*
COc1cc(C2Nc3cc(Cl)c(S(N)(=O)=O)cc3S(=O)(=O)N2)cc(OC)c1OC (stereo not given)	0.9	0	14	9	3	/
O=S1(=O)c2ccc(Br)cc2N2CCC[C@@H]2CN1Cc1ccccc1	/	3	/	/	/	/
O=C(CSc1nc2ccc(Cl)cc2[nH]1)NCCc1ccc(Cl)cc1	0.9	9	10	46*	-1	50*
CC1CCN(C(C)C(=O)Nc2ccccc2-c2ccccc2)CC1 (stereo not given)	0.9	-2	9	43*	4	53*
Cc1ccccc1NC(=O)CN1C(=O)S/C(=C\c2ccc(-c3cc(C(=O)O)ccc3C)o2)C1=O	0.3	20	67*	42*	/	21	ATG4B confirm=55*
S=C(NC1CC1)NC1CCCc2ccccc21 (stereo not given)	0.9	-3	11	-5	-3	/
NC(=O)c1cccc(-c2cnc(N)c(C(=O)c3cccnc3)n2)c1	/	2	/	3	/	/
Cc1cc(N/N=C/c2ccccc2F)nc(NCc2ccccc2)n1	/	0	/	59*	2	79*
